From ChEMBL document CHEMBL3414437, “Synthesis of CDDO-amino acid-nitric oxide donor trihybrids as potential antitumor agents against both drug-sensitive and drug-resistant colon cancer” (J Med Chem, 2015)
Calls of active or inactive are those of the source. No cut-off for these calls is given here.

Legend:
[1] = Antiproliferative activity against 5-FU resistant human HCT8 cells assessed as inhibition of cell proliferation after 72 hrs by MTT assay; assay type: functional, cell-based; settings: HCT-8, 72 h
Summary of the method: (§1)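 Cells (1.0 × 10^4/well) grown overnight in DMEM with 10% FBS. Treated in triplicate with eight concentrations ([…]) of compound from DMSO stock, final DMSO <0.4%, for 72 h. MTT added for the last 4 h, formazan dissolved in DMSO, read at 570 nm. Inhibition = (Acontrol−Atreated)/Acontrol. IC50 given as mean ± SD of three independent experiments.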

[2] = Antiproliferative activity against human HCT8 cells assessed as inhibition of cell proliferation after 72 hrs by MTT assay; assay type: functional, cell-based; settings: HCT-8, 72 h; summary of the method: as §1
[3] = Antiproliferative activity against 5-FU resistant human HCT8 cells assessed as inhibition of cell proliferation at 1 uM after 72 hrs by MTT assay; assay type: functional; settings: HCT-8, 72 h, read-out: GI
Summary of the method: (§2)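 Cells grown in DMEM with 10% FBS and exposed to compound at 1 µM for 72 h. Proliferation measured by MTT at 570 nm and expressed as % inhibition versus untreated cells. Mean ± SD of three independent experiments.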

[4] = Antiproliferative activity against human CCD-841-CoN cells assessed as inhibition of cell proliferation after 72 hrs by MTT assay; assay type: cell-based; summary of the method: as §1
[5] = Antiproliferative activity against human HCT8 cells assessed as inhibition of cell proliferation at 1 uM after 72 hrs by MTT assay; assay type: functional; settings: HCT-8, 72 h, read-out: GI; summary of the method: as §2
HCT-8 [6] = assay: Induction of nitric oxide release in 5-FU resistant human HCT8 cells at 100 uM incubated for 150 mins by Griess assay; assay type: functional, cell-based
Summary of the method: (§3)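 Cells (1 × 10^6/well) treated in triplicate with compound at 100 µM for 150 min. Lysates mixed with Griess reagent for 10 min at 37 °C and read at 540 nm. Nitrite quantified from a sodium nitrite standard curve; 0.4% DMSO-treated cells served as background. Mean ± SD of three experiments.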

HCT-8 [7] = assay: Induction of nitric oxide release in human HCT8 cells at 100 uM incubated for 150 mins by Griess assay; assay type: functional, cell-based; summary of the method: as §3
CCD-841CoN = assay: Induction of nitric oxide release in human CCD-841-CoN cells at 100 uM incubated for 150 mins by Griess assay; assay type: functional, cell-based; summary of the method: as §3

SMILES | IC50 [1] [nM] | IC50 [2] [nM] | inhibition of growth at 1 µM [3] [%] | IC50 [4] [nM] | inhibition of growth at 1 µM [5] [%] | Activity (HCT-8 [6]) | Activity (HCT-8 [7]) | Activity (CCD-841CoN)
O=c1[nH]cc(F)c(=O)[nH]1 [FLUOROURACIL] | 36600 | 910 | – | – | – | – | – | –
CC1(C)CC[C@]2(C(=O)NCC(=O)OCCCCOc3no[n+]([O-])c3S(=O)(=O)c3ccccc3)CC[C@]3(C)[C@H](C(=O)C=C4[C@@]5(C)C=C(C#N)C(=O)C(C)(C)[C@@H]5CC[C@]43C)[C@@H]2C1 | 315 | 383 | > 90 | 1120 | > 90 | – | – | –
CC1(C)CC[C@]2(C(=O)NCC(=O)OCCCCCCOc3no[n+]([O-])c3S(=O)(=O)c3ccccc3)CC[C@]3(C)[C@H](C(=O)C=C4[C@@]5(C)C=C(C#N)C(=O)C(C)(C)[C@@H]5CC[C@]43C)[C@@H]2C1 | 339 | 356 | > 90 | 1420 | > 90 | – | – | –
CC1(C)CC[C@]2(C(=O)N3CCC[C@H]3C(=O)OCC#CCOc3no[n+]([O-])c3S(=O)(=O)c3ccccc3)CC[C@]3(C)[C@H](C(=O)C=C4[C@@]5(C)C=C(C#N)C(=O)C(C)(C)[C@@H]5CC[C@]43C)[C@@H]2C1 | 343 | 441 | > 90 | 1420 | > 90 | – | – | –
O=S(=O)(c1ccccc1)c1c(OCC#CCO)no[n+]1[O-] | 36600 | 33500 | – | – | – | – | – | –
C[C@@H](NC(=O)[C@]12CCC(C)(C)C[C@H]1[C@H]1C(=O)C=C3[C@@]4(C)C=C(C#N)C(=O)C(C)(C)[C@@H]4CC[C@@]3(C)[C@]1(C)CC2)C(=O)OCC#CCOc1no[n+]([O-])c1S(=O)(=O)c1ccccc1 | 276 | 370 | > 90 | 958 | > 90 | Active | Active | inactive
CC1(C)CC[C@]2(C(=O)NCC(=O)OCCOCCOc3no[n+]([O-])c3S(=O)(=O)c3ccccc3)CC[C@]3(C)[C@H](C(=O)C=C4[C@@]5(C)C=C(C#N)C(=O)C(C)(C)[C@@H]5CC[C@]43C)[C@@H]2C1 | 562 | 872 | > 90 | 3130 | > 90 | – | – | –
CC1(C)CC[C@]2(C(=O)N3CCC[C@H]3C(=O)OCCCCCCOc3no[n+]([O-])c3S(=O)(=O)c3ccccc3)CC[C@]3(C)[C@H](C(=O)C=C4[C@@]5(C)C=C(C#N)C(=O)C(C)(C)[C@@H]5CC[C@]43C)[C@@H]2C1 | – | – | – | – | – | inactive | inactive | inactive
CC1(C)CC[C@]2(C(=O)N3CCC[C@H]3C(=O)OCCCCOc3no[n+]([O-])c3S(=O)(=O)c3ccccc3)CC[C@]3(C)[C@H](C(=O)C=C4[C@@]5(C)C=C(C#N)C(=O)C(C)(C)[C@@H]5CC[C@]43C)[C@@H]2C1 | – | – | – | – | – | inactive | inactive | inactive
CC1(C)CC[C@]2(C(=O)NCCCC(=O)OCC#CCOc3no[n+]([O-])c3S(=O)(=O)c3ccccc3)CC[C@]3(C)[C@H](C(=O)C=C4[C@@]5(C)C=C(C#N)C(=O)C(C)(C)[C@@H]5CC[C@]43C)[C@@H]2C1 | 381 | 504 | > 90 | 1700 | > 90 | – | – | –
CC1(C)CC[C@]2(C(=O)N3CCC[C@H]3C(=O)OCCCOc3no[n+]([O-])c3S(=O)(=O)c3ccccc3)CC[C@]3(C)[C@H](C(=O)C=C4[C@@]5(C)C=C(C#N)C(=O)C(C)(C)[C@@H]5CC[C@]43C)[C@@H]2C1 | – | – | – | – | – | inactive | inactive | inactive
CC1(C)CC[C@]2(C(=O)NCCC(=O)OCC#CCOc3no[n+]([O-])c3S(=O)(=O)c3ccccc3)CC[C@]3(C)[C@H](C(=O)C=C4[C@@]5(C)C=C(C#N)C(=O)C(C)(C)[C@@H]5CC[C@]43C)[C@@H]2C1 | 462 | 379 | > 90 | 1470 | > 90 | – | – | –
CC1(C)CC[C@]2(C(=O)NCC(=O)O)CC[C@]3(C)[C@H](C(=O)C=C4[C@@]5(C)C=C(C#N)C(=O)C(C)(C)[C@@H]5CC[C@]43C)[C@@H]2C1 | 2260 | 3190 | – | – | – | inactive | inactive | –
CC1(C)CC[C@]2(C(=O)NCC(=O)OCCCOc3no[n+]([O-])c3S(=O)(=O)c3ccccc3)CC[C@]3(C)[C@H](C(=O)C=C4[C@@]5(C)C=C(C#N)C(=O)C(C)(C)[C@@H]5CC[C@]43C)[C@@H]2C1 | 380 | 550 | > 90 | 1720 | > 90 | – | – | –
